From ChEMBL document CHEMBL3271988, “Nitrogen analogues of 1,4-benzoquinones. Activities against the ascitic sarcoma 180 of mice” (J Med Chem, 1978)
Active and inactive are the calls of the source. No cut-off for these calls is given here.

Tests used:
[1] = Redox potential of the compound in alcohol-water solution; conditions: buffer
Sarcoma-180 [2] = experiment: Antitumor activity against mouse Sarcoma 180 cells allografted in Swiss mouse assessed as weight gain at 22.5 mg/kg, ip three doses were given at 24 hrs interval starting 24 hrs after allograft injection measured after 3 days relative to control; format: functional; conditions: route intraperitoneal
Method in brief: (§1)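 Ascitic sarcoma 180 model in Swiss mice: 10^6 cells ip, then three ip doses at 24-h intervals beginning 24 h later. Mice were weighed 1 day after cell injection and again 3 days later (24 h after the third dose). Percent weight gain of treated mice was compared with saline-treated controls on the same schedule.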

Sarcoma-180 [3] = experiment: Antitumor activity against mouse Sarcoma 180 cells allografted in Swiss mouse at 22.5 mg/kg, ip three doses were given at 24 hrs interval starting 24 hrs after allograft injection relative to control; format: functional; conditions: route intraperitoneal
Method in brief: (§2)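 Swiss mice received 10^6 ascitic sarcoma 180 cells ip, then three ip doses 24 h apart starting at 24 h. Controls got isotonic salt solution on the same schedule. T/C% is mean survival time of treated over controls (6 mice per group).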

[4] = Acute toxicity in single ip dosed Swiss mouse assessed as death up to 5 days; format: organism-based; conditions: in vivo
Method in brief: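 Male Swiss mice given one ip dose. LD50 taken as the single dose killing 50% of animals within 5 days.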

Sarcoma-180 [5] = experiment: Antitumor activity against mouse Sarcoma 180 cells allografted in Swiss mouse assessed as survival time at 22.5 mg/kg, ip three doses were given at 24 hrs interval starting 24 hrs after allograft injection relative to control; format: functional; conditions: route intraperitoneal
Method in brief: (§3)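 Swiss mice inoculated ip with 10^6 ascitic sarcoma 180 cells. Compound given ip daily ×3 at 24-h intervals, starting 24 h after inoculation. Controls received isotonic saline on the same schedule; 6 mice per group. Mice alive at 60 days counted as 60 days in mean survival (±SD).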

[6] = Half life of the compound in water at pH 7 at 25 degC by spectrophotometry; format: physicochemical
Method in brief: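 Compound dissolved in absolute ethanol, then diluted into 0.01 M Tris buffer brought to pH 7 with HCl, 25 °C. Absorbance at λmax followed over hours or days; log absorbance vs time fitted by least squares, rate constant and half-time taken from the slope.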

Sarcoma-180 [7] = experiment: Antitumor activity against mouse Sarcoma 180 cells allografted in Swiss mouse at 9 mg/kg, ip three doses were given at 24 hrs interval starting 24 hrs after allograft injection relative to control; format: functional; conditions: route intraperitoneal
Method in brief: (§4)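 Swiss mice given 10^6 ascitic sarcoma 180 cells ip; three ip doses at 24-h intervals starting 24 h later; controls received isotonic salt solution on the same schedule. […] Cures = alive without cancer cells at 60 days.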

Sarcoma-180 [8] = experiment: Antitumor activity against mouse Sarcoma 180 cells allografted in Swiss mouse assessed as weight gain at 9 mg/kg, ip three doses were given at 24 hrs interval starting 24 hrs after allograft injection measured after 3 days relative to control; format: functional; conditions: route intraperitoneal
Method in brief: as §1

Sarcoma-180 [9] = experiment: Antitumor activity against mouse Sarcoma 180 cells allografted in Swiss mouse assessed as cure at 9 mg/kg, ip three doses were given at 24 hrs interval starting 24 hrs after allograft injection measured after 60 days; format: functional, organism-based; set-up: dose 9 mg/kg
Method in brief: (§5)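 Swiss mice given 10^6 ascitic sarcoma 180 cells ip. Starting 24 h later, three ip doses were given 24 h apart. Controls got isotonic salt solution on the same schedule. A cure was a mouse alive with no evidence of cancer cells 60 days after cell injection, reported per 6 mice.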

Sarcoma-180 [10] = experiment: Antitumor activity against mouse Sarcoma 180 cells allografted in Swiss mouse assessed as survival at 9 mg/kg, ip three doses were given at 24 hrs interval starting 24 hrs after allograft injection measured after 5 days; format: functional, organism-based; set-up: dose 9 mg/kg
Method in brief: (§6)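 Swiss mice were injected ip with 10^6 ascitic sarcoma 180 cells. Three daily ip doses followed, the first 24 h after cell injection. The read-out was the number of mice surviving at 5 days, out of 6 treated.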

Sarcoma-180 [11] = experiment: Antitumor activity against mouse Sarcoma 180 cells allografted in Swiss mouse assessed as survival time at 9 mg/kg, ip three doses were given at 24 hrs interval starting 24 hrs after allograft injection relative to control; format: functional; conditions: route intraperitoneal
Method in brief: as §3

Sarcoma-180 [12] = experiment: Antitumor activity against mouse Sarcoma 180 cells allografted in Swiss mouse at 90 mg/kg, ip three doses were given at 24 hrs interval starting 24 hrs after allograft injection relative to control; format: functional; conditions: route intraperitoneal
Method in brief: as §4

Sarcoma-180 [13] = experiment: Antitumor activity against mouse Sarcoma 180 cells allografted in Swiss mouse assessed as survival at 90 mg/kg, ip three doses were given at 24 hrs interval starting 24 hrs after allograft injection measured after 5 days; format: functional, organism-based; set-up: dose 90 mg/kg
Method in brief: as §6

Sarcoma-180 [14] = experiment: Antitumor activity against mouse Sarcoma 180 cells allografted in Swiss mouse assessed as survival time at 90 mg/kg, ip three doses were given at 24 hrs interval starting 24 hrs after allograft injection relative to control; format: functional; conditions: route intraperitoneal
Method in brief: as §3

Sarcoma-180 [15] = experiment: Antitumor activity against mouse Sarcoma 180 cells allografted in Swiss mouse assessed as weight gain at 90 mg/kg, ip three doses were given at 24 hrs interval starting 24 hrs after allograft injection measured after 3 days relative to control; format: functional; conditions: route intraperitoneal
Method in brief: as §1

Sarcoma-180 [16] = experiment: Antitumor activity against mouse Sarcoma 180 cells allografted in Swiss mouse at 5 mg/kg, ip three doses were given at 24 hrs interval starting 24 hrs after allograft injection relative to control; format: functional; conditions: route intraperitoneal
Method in brief: as §2

Sarcoma-180 [17] = experiment: Antitumor activity against mouse Sarcoma 180 cells allografted in Swiss mouse assessed as weight gain at 5 mg/kg, ip three doses were given at 24 hrs interval starting 24 hrs after allograft injection measured after 3 days relative to control; format: functional; conditions: route intraperitoneal
Method in brief: as §1

Sarcoma-180 [18] = experiment: Antitumor activity against mouse Sarcoma 180 cells allografted in Swiss mouse assessed as survival time at 5 mg/kg, ip three doses were given at 24 hrs interval starting 24 hrs after allograft injection relative to control; format: functional; conditions: route intraperitoneal
Method in brief: as §3

Sarcoma-180 [19] = experiment: Antitumor activity against mouse Sarcoma 180 cells allografted in Swiss mouse assessed as survival at 5 mg/kg, ip three doses were given at 24 hrs interval starting 24 hrs after allograft injection measured after 5 days; format: functional, organism-based; set-up: dose 5 mg/kg
Method in brief: as §6

Sarcoma-180 [20] = experiment: Antitumor activity against mouse Sarcoma 180 cells allografted in Swiss mouse assessed as survival at 8 mg/kg, ip three doses were given at 24 hrs interval starting 24 hrs after allograft injection measured after 5 days; format: functional, organism-based; set-up: dose 8 mg/kg
Method in brief: as §6

Sarcoma-180 [21] = experiment: Antitumor activity against mouse Sarcoma 180 cells allografted in Swiss mouse assessed as weight gain at 8 mg/kg, ip three doses were given at 24 hrs interval starting 24 hrs after allograft injection measured after 3 days relative to control; format: functional; conditions: route intraperitoneal
Method in brief: as §1

Sarcoma-180 [22] = experiment: Antitumor activity against mouse Sarcoma 180 cells allografted in Swiss mouse assessed as survival time at 8 mg/kg, ip three doses were given at 24 hrs interval starting 24 hrs after allograft injection relative to control; format: functional; conditions: route intraperitoneal
Method in brief: as §3

Sarcoma-180 [23] = experiment: Antitumor activity against mouse Sarcoma 180 cells allografted in Swiss mouse at 8 mg/kg, ip three doses were given at 24 hrs interval starting 24 hrs after allograft injection relative to control; format: functional; conditions: route intraperitoneal
Method in brief: as §4

Sarcoma-180 [24] = experiment: Antitumor activity against mouse Sarcoma 180 cells allografted in Swiss mouse assessed as cure at 8 mg/kg, ip three doses were given at 24 hrs interval starting 24 hrs after allograft injection measured after 60 days; format: functional, organism-based; set-up: dose 8 mg/kg
Method in brief: as §5

Sarcoma-180 [25] = experiment: Antitumor activity against mouse Sarcoma 180 cells allografted in Swiss mouse assessed as weight gain at 200 mg/kg, ip three doses were given at 24 hrs interval starting 24 hrs after allograft injection measured after 3 days relative to control; format: functional; conditions: route intraperitoneal
Method in brief: as §1

Sarcoma-180 [26] = experiment: Antitumor activity against mouse Sarcoma 180 cells allografted in Swiss mouse assessed as survival time at 200 mg/kg, ip three doses were given at 24 hrs interval starting 24 hrs after allograft injection relative to control; format: functional; conditions: route intraperitoneal
Method in brief: as §3

Sarcoma-180 [27] = experiment: Antitumor activity against mouse Sarcoma 180 cells allografted in Swiss mouse assessed as survival at 200 mg/kg, ip three doses were given at 24 hrs interval starting 24 hrs after allograft injection measured after 5 days; format: functional, organism-based; set-up: dose 200 mg/kg
Method in brief: as §6

Sarcoma-180 [28] = experiment: Antitumor activity against mouse Sarcoma 180 cells allografted in Swiss mouse at 200 mg/kg, ip three doses were given at 24 hrs interval starting 24 hrs after allograft injection relative to control; format: functional; conditions: route intraperitoneal
Method in brief: as §2

O=C1C(Br)=CC(=NCl)C=C1Br
Redox potential [1]: 0.665 V | Activity (Sarcoma-180 [2]): -25% | T/C (Sarcoma-180 [3]): 218% | LD50 at 120 h [4]: 63 mg/kg | Survival (Sarcoma-180 [5]): 41 days | half-life [6]: 23.3 h

O=C1C(Br)=CC(=NBr)C=C1Br
T/C (Sarcoma-180 [7]): 178% | Redox potential [1]: 0.678 V | LD50 at 120 h [4]: 25 mg/kg | Activity (Sarcoma-180 [8]): -3% | Activity (Sarcoma-180 [9]): inactive | Activity (Sarcoma-180 [10]): Active | Survival (Sarcoma-180 [11]): 22.8 days | half-life [6]: 10.4 h

O=C1C=C/C(=N/O)C(Cl)=C1
T/C (Sarcoma-180 [12]): 304% | Redox potential [1]: 0.537 V | LD50 at 120 h [4]: 380 mg/kg | Activity (Sarcoma-180 [13]): Active | Survival (Sarcoma-180 [14]): 39 days | Activity (Sarcoma-180 [15]): -2.4%

O=C1C=CC(=NCl)C=C1
Redox potential [1]: 0.652 V | T/C (Sarcoma-180 [16]): 246% | LD50 at 120 h [4]: 12.5 mg/kg | Activity (Sarcoma-180 [17]): -6.9% | Survival (Sarcoma-180 [18]): 40.5 days | Activity (Sarcoma-180 [19]): Active | half-life [6]: 35.3 h

O=C1C(Cl)=CC(=NBr)C=C1Cl
Activity (Sarcoma-180 [20]): Active | Activity (Sarcoma-180 [21]): -5.1% | Survival (Sarcoma-180 [22]): 27.2 days | T/C (Sarcoma-180 [23]): 165% | LD50 at 120 h [4]: 20 mg/kg | Activity (Sarcoma-180 [24]): inactive | half-life [6]: 3.7 h

O=C1C=C/C(=N/O)C(I)=C1
Activity (Sarcoma-180 [25]): 0% | Survival (Sarcoma-180 [26]): 23.7 days | Redox potential [1]: 0.531 V | Activity (Sarcoma-180 [27]): Active | LD50 at 120 h [4]: 550 mg/kg | T/C (Sarcoma-180 [28]): 171%
